Experimental data taken from ChEMBL document CHEMBL5034013, “Discovery of VNRX-7145 (VNRX-5236 Etzadroxil): An Orally Bioavailable β-Lactamase Inhibitor for Enterobacterales Expressing Ambler Class A, C, and D Enzymes” (J Med Chem, 2021).

How the values were obtained:
[1] = tested on: Escherichia coli; experiment: Antibacterial activity against Escherichia coli 786978 expressing KPC assessed as concentration required to restore ceftibuten activity incubated for 16 to 20 hrs in presence of 1 ug/ml ceftibuten by broth microdilution method; format: functional; conditions: time 16-20 hrs
[2] = tested on: Klebsiella pneumoniae; experiment: Antibacterial activity against Klebsiella pneumoniae expressing SHV-12/TEM-1 assessed as concentration required to restore ceftibuten activity incubated for 16 to 20 hrs in presence of 1 ug/ml ceftibuten by broth microdilution method; format: functional; conditions: time 16-20 hrs
[3] = tested on: Escherichia coli; experiment: Antibacterial activity against Escherichia coli 664507 expressing OXA-48 assessed as concentration required to restore ceftibuten activity incubated for 16 to 20 hrs in presence of 1 ug/ml ceftibuten by broth microdilution method; format: functional; conditions: time 16-20 hrs
How it was run: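 Tested against a 25-strain challenge panel of clinical E. coli and K. pneumoniae isolates carrying ESBL (n = 5), KPC (n = 11), class C (n = 4) or OXA-48 (n = 5) β-lactamases. Ceftibuten was held at 1 μg/mL while the BLI concentration varied. The read-out was the BLI concentration that rescued ceftibuten activity.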

[4] = tested on: Escherichia coli; experiment: (§1) In vivo antibacterial activity against Escherichia coli expressing TEM-1/CTX-M-15 infected in C3H/HeJ mouse assessed as log10 reduction in CFU in bladder at 1 to 300 mg/kg, sc administered every 12 hrs for 3 days starting from 4 days post infection and measured at 7 days post infection (reference value: 5.8 log10CFU); format: functional; conditions: dose 1-300 mg/kg; time 3 day
[5] = tested on: Klebsiella pneumoniae; experiment: Antibacterial activity against Klebsiella pneumoniae expressing OXA-48 assessed as concentration required to restore ceftibuten activity incubated for 16 to 20 hrs in presence of 1 ug/ml ceftibuten by broth microdilution method; format: functional; conditions: time 16-20 hrs
[6] = tested on: Klebsiella pneumoniae; experiment: Antibacterial activity against Klebsiella pneumoniae 196477 expressing AmpC/CMY-2/TEM-1/CTX-M-15 assessed as concentration required to restore ceftibuten activity incubated for 16 to 20 hrs in presence of 1 ug/ml ceftibuten by broth microdilution method; format: functional; conditions: time 16-20 hrs
[7] = tested on: Escherichia coli; experiment: Antibacterial activity against Escherichia coli expressing CTX-M-15/TEM-1 assessed as concentration required to restore ceftibuten activity incubated for 16 to 20 hrs in presence of 1 ug/ml ceftibuten by broth microdilution method; format: functional; conditions: time 16-20 hrs
[8] = tested on: Escherichia coli; experiment: as §1, with “kidney” for “bladder”, “6.7” for “5.8”; format: functional; conditions: dose 1-300 mg/kg; time 3 day
[9] = tested on: Escherichia coli; experiment: as §1, with “urine” for “bladder”, “6.7” for “5.8”; format: functional; conditions: dose 1-300 mg/kg; time 3 day
[10] = tested on: Klebsiella pneumoniae; experiment: Antibacterial activity against Klebsiella pneumoniae 156309 expressing SHV-11/TEM-1/KPC-2 assessed as concentration required to restore ceftibuten activity incubated for 16 to 20 hrs in presence of 1 ug/ml ceftibuten by broth microdilution method; format: functional; conditions: time 16-20 hrs
[11] = tested on: Escherichia coli; experiment: Antibacterial activity against Escherichia coli J53 expressing SHV-5/TEM-1/AmpC assessed as concentration required to restore ceftibuten activity incubated for 16 to 20 hrs in presence of 1 ug/ml ceftibuten by broth microdilution method; format: functional; conditions: time 16-20 hrs
[12] = Oral bioavailability in rat at 10 mg/kg administered as cassette dose measured by UPLC-MS/MS; format: ADME, organism-based; conditions: in vivo, 10 mg/kg, in the assay text read “measured” for “administered as cassette dose measured”
How it was run: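 Ester prodrugs are given to rats by oral gavage, some as a cassette with another ester. F is the percent absolute oral bioavailability of the parent, corrected for the MW difference between prodrug and parent.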

[13] = Oral bioavailability in dog at 10 mg/kg administered as cassette dose measured by UPLC-MS/MS analysis; format: ADME, organism-based, Canis lupus familiaris; conditions: in vivo
How it was run: (§2)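 Ester prodrugs are dosed orally. F is the percent absolute oral bioavailability of the parent boronate, corrected for the molecular-weight difference between prodrug and parent.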

[14] = Oral bioavailability in monkey at 10 mg/kg administered as cassette dose measured by UPLC-MS/MS analysis; format: ADME, organism-based, Macaca mulatta; conditions: rhesus monkey, in vivo; how it was run: as §2
[15] = Oral bioavailability in mouse at 5 mg/kg administered as cassette dose measured by UPLC-MS/MS analysis; format: ADME, organism-based; conditions: in vivo; how it was run: as §2

SMILES | Activity [1] [µg/mL] | Activity [2] [µg/mL] | Activity [3] [µg/mL] | Activity [4] [log10CFU/ml] | Activity [5] [µg/mL] | Activity [6] [µg/mL] | Activity [7] [µg/mL] | Activity [8] [log10CFU/ml] | Activity [9] [log10CFU/ml] | Activity [10] [µg/mL] | Activity [11] [µg/mL] | bioavailability [12] [%] | bioavailability [13] [%] | bioavailability [14] [%] | bioavailability [15] [%]
Nc1nc(/C(=C/CC(=O)O)C(=O)N[C@@H]2C(=O)N3C(C(=O)O)=CCS[C@H]23)cs1 [CEFTIBUTEN] | 8 | 32 | 128 | 2 | 256 | 4 | 128 | 2 | 2 | 256 | 256 |  |  |  | 
CCC(=O)N[C@H]1Cc2cccc(C(=O)OCOC(=O)C(C)(C)C)c2OB1O |  |  |  |  |  |  |  |  |  |  |  | 99 | 42 | 52 | 42
